Measured values as given in paper PMC6039208 (Clinical and Translational Science, 2018).

Columns and labels:
[1] = cited from earlier work
ERK = assay: Exposure‐response; assay type: cell-based, human; settings: for Imax,ERK, maximum inhibitory effect on ERK activity: as fraction
Method in brief: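 Ex vivo ERK activity in FLT3‑ITD TF‑1 cells was read by Western blot as percent of each patient's baseline (100%). An inhibitory Emax model versus metabolite‑adjusted concentration was fitted sequentially to the PK model by FOCE‑I, with Imax estimated.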

FLT3‐ITD [2] = target: T1, FLT3‐ITD (Homo sapiens, UniProt P36888); assay: Exposure‐response; assay type: cell-based; settings: doses given in this study (400 or 600 mg b.i.d.)
T1 sequence (P36888 27-993): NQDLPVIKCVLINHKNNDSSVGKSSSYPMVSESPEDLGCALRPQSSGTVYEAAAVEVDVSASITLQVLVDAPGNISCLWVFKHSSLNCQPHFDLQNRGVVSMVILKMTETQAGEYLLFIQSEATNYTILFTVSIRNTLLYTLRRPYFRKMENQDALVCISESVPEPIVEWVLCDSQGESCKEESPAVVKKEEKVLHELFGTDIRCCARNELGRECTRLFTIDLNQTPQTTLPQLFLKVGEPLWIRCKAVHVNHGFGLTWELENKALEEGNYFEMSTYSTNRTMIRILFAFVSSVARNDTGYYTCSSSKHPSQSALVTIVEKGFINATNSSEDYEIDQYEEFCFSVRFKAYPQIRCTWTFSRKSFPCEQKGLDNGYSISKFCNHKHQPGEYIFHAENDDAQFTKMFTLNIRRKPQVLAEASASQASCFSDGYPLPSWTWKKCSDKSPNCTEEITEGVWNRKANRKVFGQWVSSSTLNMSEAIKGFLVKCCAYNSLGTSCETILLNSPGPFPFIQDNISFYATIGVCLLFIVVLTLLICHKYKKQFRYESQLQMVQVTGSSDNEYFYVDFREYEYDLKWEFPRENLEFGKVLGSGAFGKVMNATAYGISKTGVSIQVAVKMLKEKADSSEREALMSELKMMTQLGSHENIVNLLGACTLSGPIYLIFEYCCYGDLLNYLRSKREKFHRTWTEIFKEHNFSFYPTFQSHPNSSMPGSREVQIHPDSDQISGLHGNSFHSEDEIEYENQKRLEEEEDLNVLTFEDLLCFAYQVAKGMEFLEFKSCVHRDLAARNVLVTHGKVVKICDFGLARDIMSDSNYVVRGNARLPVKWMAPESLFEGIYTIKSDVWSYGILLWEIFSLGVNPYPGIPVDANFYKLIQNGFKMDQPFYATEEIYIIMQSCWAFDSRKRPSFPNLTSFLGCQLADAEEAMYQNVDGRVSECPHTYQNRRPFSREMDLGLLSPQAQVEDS

[3] = cited from earlier work; remark: listed apart in the source
[4] = Population PK model of sorafenib and its N‐oxide metabolite in patients with AML; assay type: in vivo, human
FLT3‐ITD [5] = settings: cited from earlier work
CYP3A4 = CYP3A4 (Homo sapiens, UniProt P08684); assay type: in vivo; settings: patients with AML
[6] = FOCE‐I estimate, typical value at 80 kg

Chain of CYP3A4 (P08684 whole entry): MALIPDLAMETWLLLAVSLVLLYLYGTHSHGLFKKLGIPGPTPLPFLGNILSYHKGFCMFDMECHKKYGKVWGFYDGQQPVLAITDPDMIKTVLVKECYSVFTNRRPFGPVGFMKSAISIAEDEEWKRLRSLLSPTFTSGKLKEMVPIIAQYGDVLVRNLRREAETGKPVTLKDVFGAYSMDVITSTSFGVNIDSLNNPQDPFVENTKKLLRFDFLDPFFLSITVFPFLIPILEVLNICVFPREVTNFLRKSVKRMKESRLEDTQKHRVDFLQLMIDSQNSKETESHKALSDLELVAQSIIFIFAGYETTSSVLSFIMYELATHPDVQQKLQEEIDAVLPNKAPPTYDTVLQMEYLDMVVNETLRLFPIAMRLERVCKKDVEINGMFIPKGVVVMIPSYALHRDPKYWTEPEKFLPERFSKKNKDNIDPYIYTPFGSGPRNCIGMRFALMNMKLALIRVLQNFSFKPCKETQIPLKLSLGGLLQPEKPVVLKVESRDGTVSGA

CNC(=O)c1cc(Oc2ccc(NC(=O)Nc3ccc(Cl)c(C(F)(F)F)c3)cc2)ccn1 [sorafenib]
dose above which saturable absorption occurs [1]: over 400 mg
time to steady‐state [1]: ≤ 7 days
Imax,ERK, maximum inhibitory effect on ERK activity (ERK; FOCE‐I estimate): 0.84
extent of ERK activity inhibition (ERK; doses given in this study (400 or 600 mg b.i.d.)): could not be completely inhibited
Imax,ERK, maximum inhibitory effect on ERK activity (ERK; median of 1,000 bootstraps): 0.82
extent of FLT3‐ITD activity inhibition (FLT3‐ITD [2]): fully inhibited
dose‐limiting toxicity rate ([3]; 400 mg b.i.d. regimen, 2/9 patients, original clinical trial ref 9): ~20%
proportion of patients with AML able to adhere to dosing ([3]; continuous 400 mg b.i.d.): 18%
K64, release rate constant from gallbladder back to the gastrointestinal track ([4]; FOCE‐I estimate): 0.173 h⁻¹
TENT, time controller of enterohepatic recirculation (time after dose) ([4]; FOCE‐I estimate): 5.48 h
fENT, fraction of sorafenib that goes through enterohepatic circulation ([4]; FOCE‐I estimate): 50.20%
Ka, absorption rate constant ([4]; FOCE‐I estimate, patients with AML, oral): 3.75 h⁻¹
clearance ([4]; human, plasma, oral, CL, total clearance, median of 1,000 bootstraps): 237 mL/min
fraction unbound ([4]; human, plasma, oral, fu, %fraction of unbound sorafenib, FOCE‐I estimate): 0.0181
K64, release rate constant from gallbladder back to the gastrointestinal track ([4]; median of 1,000 bootstraps): 0.17 h⁻¹
Ka, absorption rate constant ([4]; median of 1,000 bootstraps): 3.78 h⁻¹
TENT, time controller of enterohepatic recirculation (time after dose) ([4]; median of 1,000 bootstraps): 5.47 h
fENT, fraction of sorafenib that goes through enterohepatic circulation ([4]; median of 1,000 bootstraps): 50.20%
concentration dependence of plasma protein binding ([4]; within the observed concentration range): concentration independent
in vitro FLT3‐ITD inhibitory activity compared with midostaurin (FLT3‐ITD [5]): fourfold higher

CNC(=O)c1cc(Oc2ccc(NC(=O)Nc3ccc(Cl)c(C(F)(F)F)c3)cc2)cc[n+]1[O-] [sorafenib N‐oxide]
CLm, clearance of the N‐oxide metabolite [4, 6]: 116 L/h
V7, apparent volume of distribution (compartment A7) of the N‐oxide metabolite [4, 6]: 89.80 L
CLm, clearance of the N‐oxide metabolite ([4]; median of 1,000 bootstraps): 123 L/h
V7, apparent volume of distribution (compartment A7) of the N‐oxide metabolite ([4]; median of 1,000 bootstraps): 94.50 L
fold more potent than the parent drug, FLT3‐ITD potency (FLT3‐ITD [5]; in vitro study, N‐oxide vs sorafenib): 14.59 fold

C[C@@H](c1ncncc1F)[C@](O)(Cn1cncn1)c1ccc(F)cc1F [voriconazole]
change in sorafenib exposure in the presence of the inhibitor (CYP3A4): no change
